The results in this text go back to PubChem BioAssay.

Each structure is given as a SMILES string. The source made the active and inactive calls.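 How the source made its calls, unless noted: active means potentiation averaged over duplicate wells exceeding buffer-only control mean by more than 3 SD; inactive means the rest.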

The nature of assay [1]: nonspecific flux increase, KCNQ1-free cells – parental CHO cells, counter-screen for KCNQ1 potentiator project (AID 493006;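 active means duplicate-averaged activation above buffer control mean plus 5 SD of those controls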). The following applies: parental CHO-K1 cells, FluxOR thallium flux, at 10 µM; hits give high values. Put shortly: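 Assay system: parental CHO-K1 cells lacking KCNQ1, loaded with FluxOR thallium dye; timing: dye 90 min RT, compound 20 min RT; signal: kinetic thallium-flux fluorescence; repeats: duplicate wells per compound, percent values averaged; benchmarks: buffer and R-L3 controls; reagent: Potassium/thallium depolarization pulse; read-out: fluorescence change ratio scaled 0% buffer, 100% R-L3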

The target of assay [2] is Potassium voltage-gated channel subfamily KQT member 1 (Homo sapiens) (UniProt P51787). Put plainly: enhancement of KCNQ1 channel thallium flux – FluxOR thallium flux, CHO cells, duplicates, confirmation (AID 493007).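 On outcome: cells depolarized by a potassium plus thallium sulfate stimulus after compound.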 As to conditions: KCNQ1 cell line, FluxOR thallium flux fluorescence, at 10 µM; hits give high values, % of reference activator effect, buffer zero. An outline of the steps: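 material = CHO cells stably expressing the KCNQ1 potassium channel | repeats = duplicate wells per compound | measure = percent activation between buffer and R-L3 responses | signal = FluxOR thallium-flux fluorescence, kinetic read | schedule = FluxOR dye loading 90 min, compound exposure 20 min, room temperature | control set = buffer and R-L3 controls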

For assay [3], the target named is Potassium voltage-gated channel subfamily KQT member 2 (Rattus norvegicus) (UniProt O88943). Put plainly: KCNQ2 thallium flux enhancement – KCNQ2-CHO-K1 cells, selectivity assay for KCNQ1 potentiator project (AID 493009;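 active means mean duplicate potentiation above the buffer control mean plus 5 SD of buffer wells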;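 further: assay conditions were tuned for KCNQ1 rather than KCNQ2 modulators; signal is max minus min fluorescence divided by baseline after thallium stimulus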). The following applies: FluxOR thallium flux fluorescence, at 10 µM; hits give high values, scaled: buffer 0, activator control 100.
For assay [4], the target named is Potassium voltage-gated channel subfamily KQT member 1 (Homo sapiens) (UniProt P51787). Nature of the assay: KCNQ1 activators by electrophysiology – IonWorks patch clamp, KCNQ1-CHO cells, orthogonal assay for KCNQ1 potentiator project, confirmation (AID 493184;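 active means current rise at least 3 SD above the untreated control mean in each of two repeat wells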). The following applies: automated patch clamp current, at 10 µM; hits give high values. An outline of the steps:
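Assay system – CHO cells carrying KCNQ1 · Medium – pH 7.4 external bath · Probe or stimulus – depolarizing pulse to +40 mV from -90 mV · Compound dosing – one dose, 10 µM final · Measured by – automated perforated-patch electrophysiology · Measure – % potentiation of steady-state current relative to pre-compound · Repeats – two replicates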

In assay [5] the target is Potassium voltage-gated channel subfamily E member 1 (Homo sapiens) + Potassium voltage-gated channel subfamily KQT member 1 (Homo sapiens) (UniProt P15382+P51787). Nature of the assay: KCNQ1-E1 channel activation – thallium flux, CHO-K1 KCNQ1/E1 cells, selectivity assay for KCNQ1 potentiator project, confirmation (AID 493186;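 active means mean duplicate activation above the buffer control mean plus 5 SD of those controls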). The following applies: FluxOR thallium flux, at 10 µM; hits give high values. An outline of the steps: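 Assay system: CHO-K1 cells with KCNQ1/E1 | Dosing: Single compound concentration per well | Incubation: Dye 90 min, compound 20 min, room temperature | Measured by: FluxOR Tl+ flux fluorescence, kinetic read | Controls: Buffer low control, R-L3 high control | Replicates: Duplicate wells per compound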
Potassium voltage-gated channel subfamily E member 1 (Homo sapiens) + Potassium voltage-gated channel subfamily KQT member 1 (Homo sapiens), sequence (P51787 whole entry, looked up): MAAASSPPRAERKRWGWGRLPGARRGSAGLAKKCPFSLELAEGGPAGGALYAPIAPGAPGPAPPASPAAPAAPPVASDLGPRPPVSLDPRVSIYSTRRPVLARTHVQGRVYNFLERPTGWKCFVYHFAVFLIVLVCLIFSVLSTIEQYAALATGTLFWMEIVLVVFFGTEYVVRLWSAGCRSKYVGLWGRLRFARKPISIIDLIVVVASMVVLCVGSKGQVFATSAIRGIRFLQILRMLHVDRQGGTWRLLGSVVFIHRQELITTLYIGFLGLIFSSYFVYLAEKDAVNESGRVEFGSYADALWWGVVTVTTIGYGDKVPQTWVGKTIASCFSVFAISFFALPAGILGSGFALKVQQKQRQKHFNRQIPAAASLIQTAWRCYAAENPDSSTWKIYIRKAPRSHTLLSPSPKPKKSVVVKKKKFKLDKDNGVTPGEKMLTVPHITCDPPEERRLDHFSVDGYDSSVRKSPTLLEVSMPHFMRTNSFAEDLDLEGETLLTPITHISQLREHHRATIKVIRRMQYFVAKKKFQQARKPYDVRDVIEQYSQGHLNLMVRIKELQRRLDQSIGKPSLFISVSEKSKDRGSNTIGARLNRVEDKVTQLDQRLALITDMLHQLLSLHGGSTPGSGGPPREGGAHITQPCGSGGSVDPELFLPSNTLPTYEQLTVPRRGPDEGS

Potassium voltage-gated channel subfamily KQT member 1 (Homo sapiens), sequence (P51787 whole entry, looked up): as above
Potassium voltage-gated channel subfamily KQT member 2 (Rattus norvegicus), sequence (O88943 whole entry, looked up): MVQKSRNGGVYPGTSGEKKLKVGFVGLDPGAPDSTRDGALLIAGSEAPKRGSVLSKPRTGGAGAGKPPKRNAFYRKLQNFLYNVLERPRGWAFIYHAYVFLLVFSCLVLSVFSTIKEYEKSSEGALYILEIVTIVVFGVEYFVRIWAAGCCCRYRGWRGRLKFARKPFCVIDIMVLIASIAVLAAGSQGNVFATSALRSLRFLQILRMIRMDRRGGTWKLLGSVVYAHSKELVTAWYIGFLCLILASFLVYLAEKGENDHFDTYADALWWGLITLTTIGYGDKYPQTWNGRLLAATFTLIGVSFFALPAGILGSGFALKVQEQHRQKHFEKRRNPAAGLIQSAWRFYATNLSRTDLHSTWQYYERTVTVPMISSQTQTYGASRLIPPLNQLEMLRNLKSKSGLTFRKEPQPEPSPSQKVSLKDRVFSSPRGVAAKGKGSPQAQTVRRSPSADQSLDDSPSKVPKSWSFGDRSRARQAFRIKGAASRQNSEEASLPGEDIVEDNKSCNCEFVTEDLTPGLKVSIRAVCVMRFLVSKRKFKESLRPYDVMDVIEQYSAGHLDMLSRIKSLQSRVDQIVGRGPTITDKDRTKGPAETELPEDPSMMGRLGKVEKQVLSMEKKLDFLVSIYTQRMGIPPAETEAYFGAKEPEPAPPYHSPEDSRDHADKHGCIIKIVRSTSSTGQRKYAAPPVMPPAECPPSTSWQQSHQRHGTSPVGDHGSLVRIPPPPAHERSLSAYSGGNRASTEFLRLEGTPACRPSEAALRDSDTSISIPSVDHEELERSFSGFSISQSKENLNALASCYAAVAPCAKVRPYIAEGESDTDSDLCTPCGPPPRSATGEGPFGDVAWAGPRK

For `CC(=O)/C(=N/Nc1ccc([N+](=O)[O-])cc1)N1CCCc2ccccc21`, the result in assay [1], in assay [2], in assay [3], in assay [4] and in assay [5] was inactive.
As for `S=C(Nc1ccc(Cl)cc1)c1nc2ccccc2s1`, the result in assay [1], in assay [3] and in assay [4] was inactive. Also, in assay [2], the potentiation is 47.5% (active). Further, the activation in assay [5] is 23.8% (active).
In the case of `CCc1ccc(-c2ccc3nnc(SC)n3n2)cc1`, the outcome in assay [1], in assay [2], in assay [3], in assay [4] and in assay [5] was inactive.
Turning to `CC(=O)C[C@H]1c2cc(C(F)(F)F)ccc2S(=O)(=O)N1Cc1ccccc1`, the result in assay [1], in assay [3], in assay [4] and in assay [5] was inactive. Also, the potentiation in assay [2] is 65.5% (active).
As for `O=C(NNc1cc(N2CCOCC2)nc(N2CCOCC2)n1)C12CC3CC(CC(C3)C1)C2`, the outcome in assay [1], in assay [3], in assay [4] and in assay [5] was inactive. For the same compound, the potentiation in assay [2] was 51% (active).
`CCn1c(=S)sc2nc(C)sc21`: the result in assay [1], in assay [2], in assay [3], in assay [4] and in assay [5] was inactive.
As for `CCOC(=O)c1cnn(-c2nc(SC)nc3sc4c(c23)CCCC4)c1N`, the result in assay [1], in assay [4] and in assay [5] was inactive. In addition, the potentiation in assay [2] was 29.5% (active); in assay [3], 142% (active).
Turning to `O=C1c2ccccc2C(=O)C12OC2c1cccc2ccccc12` (stereo not given), the result in assay [1], in assay [2], in assay [3], in assay [4] and in assay [5] was inactive.
For the compound `Cc1ccc2cc(/C=N/NC(=O)CN3CCCCC3)c(Cl)nc2c1`, the result in assay [1], in assay [2], in assay [3], in assay [4] and in assay [5] was inactive.
With `O=C(NCC1CCCO1)c1cccc(Oc2ccccc2)c1` (stereo not given), the outcome in assay [1], in assay [2], in assay [3], in assay [4] and in assay [5] was inactive.
For the compound `O=C(NNc1ncc(C(F)(F)F)cc1Cl)c1ccc(Cl)c(Cl)c1`, the outcome in assay [1], in assay [2], in assay [4] and in assay [5] was inactive. Also, the potentiation in assay [3] was 198% (active).
Consider `COc1ccc(C(=O)NNC(=S)NC(=O)c2cc(-c3ccccc3)nc3ccccc23)cc1`, for which the result in assay [1], in assay [2], in assay [3], in assay [4] and in assay [5] was inactive.
In the case of `CCCCc1ccc(-c2csc(/C(C#N)=C/c3ccco3)n2)cc1`, the result in assay [1], in assay [3], in assay [4] and in assay [5] was inactive. In addition, the potentiation in assay [2] was 132% (active).
On to `N#Cc1ccc(Cl)cc1NC(=O)COC(=O)[C@H](CCC(N)=O)NC(=O)c1ccc(F)cc1`, for which the result in assay [1], in assay [2], in assay [3], in assay [4] and in assay [5] was inactive.
In the case of `COc1ccc(OCCCC(=O)NNC(=O)CCN2CCN(c3ccccc3)CC2)cc1`, the outcome in assay [1], in assay [4] and in assay [5] was inactive. Also, the results for the potentiation in assay [2] and in assay [3] were 19% (active) and 142% (active), respectively.
In the case of `CCOc1cc(CN2CCN(C(=O)CC(C)C)CC2)ccc1OC`, the result in assay [1], in assay [3], in assay [4] and in assay [5] was inactive. Besides, the potentiation in assay [2] is 23.5% (active).
For `COc1ccc(C2CC(c3c(-c4ccccc4)c4cc(Cl)ccc4[nH]c3=O)=NN2S(C)(=O)=O)cc1OC` (stereo not given), the result in assay [1], in assay [2], in assay [3], in assay [4] and in assay [5] was inactive.
As to `Cc1ccc(C(=O)NC(=S)N2CCN(c3ccccc3F)CC2)cc1`, the result in assay [1], in assay [2], in assay [3], in assay [4] and in assay [5] was inactive.
For the compound `O=C(COc1ccccc1Cl)NC(=S)N1CCc2ccccc21`, the result in assay [1], in assay [2], in assay [3], in assay [4] and in assay [5] was inactive.
Consider `Cc1ccc(NC(=S)NC(=O)c2ccc(-c3ccccc3)cc2)c(C)c1`, for which the outcome in assay [1], in assay [2], in assay [3], in assay [4] and in assay [5] was inactive.
As to `O=c1c2cc(Cl)ccc2[nH]c(=S)n1Cc1cccs1`, the result in assay [1], in assay [2], in assay [4] and in assay [5] was inactive. For the same compound, in assay [3], the potentiation is 142% (active).
Take `CC(C)(C)c1ccc(-n2nc(C#N)c(Cl)cc2=O)cc1`: the result in assay [1], in assay [2], in assay [3], in assay [4] and in assay [5] was inactive.
Consider `O=C(CSc1nnc(NC(=O)C2CCC2)s1)Nc1ccc(N2CCOCC2)cc1`, for which the result in assay [1], in assay [2], in assay [3], in assay [4] and in assay [5] was inactive.
For `CCOC(=O)c1cccc(NC(=O)CCc2nnc3ccc(N4CCCCC4)nn23)c1`, the outcome in assay [1], in assay [2], in assay [3], in assay [4] and in assay [5] was inactive.
Consider `COc1ccc(-n2ccnc(SCC(=O)NC3CCCC3)c2=O)cc1OC`, for which the result in assay [1], in assay [2], in assay [3], in assay [4] and in assay [5] was inactive.
For the compound `Cc1ccc(N(C(=O)Cn2nnc(-c3ccccc3F)n2)C(C(=O)NC2CCCC2)c2ccncc2)cc1` (stereo not given), the result in assay [1], in assay [2], in assay [3], in assay [4] and in assay [5] was inactive.
As for `CCCOc1ccc(C(=O)NNC(=S)NC(=O)c2cc(-c3ccc(Cl)cc3)nc3ccccc23)cc1`, the result in assay [1], in assay [2], in assay [3], in assay [4] and in assay [5] was inactive.
In the case of `CCCCOc1cccc(C(=O)NC(=S)Nc2cccnc2)c1`, the result in assay [1], in assay [2], in assay [4] and in assay [5] was inactive. The potentiation in assay [3] was 143% (active).
`CC1CN(c2nc3ccccc3nc2C(C#N)C(=O)NCc2ccc3c(c2)OCO3)CC(C)O1` (stereo not given): the outcome in assay [1], in assay [3], in assay [4] and in assay [5] was inactive. In assay [2], the potentiation is 26% (active).
Consider `COC(=O)c1sccc1NS(=O)(=O)c1ccc(F)cc1F`, for which the result in assay [1], in assay [2], in assay [3], in assay [4] and in assay [5] was inactive.
